Assay results published in ChEMBL document CHEMBL3102696, “Synthesis/biological evaluation of hydroxamic acids and their prodrugs as inhibitors for Botulinum neurotoxin A light chain” (Bioorg Med Chem, 2014).
Active and inactive are the calls of the source. No cut-off for these calls is given here.

What was measured:
[1] = molecular target: T1, Botulinum neurotoxin type A (Clostridium botulinum, UniProt P0DPI0); experiment: Inhibition of Clostridium botulinum BoNT/A light chain (1 to 425 amino acids) by FRET method
T1 sequence (P0DPI0 2-448 limits assumed): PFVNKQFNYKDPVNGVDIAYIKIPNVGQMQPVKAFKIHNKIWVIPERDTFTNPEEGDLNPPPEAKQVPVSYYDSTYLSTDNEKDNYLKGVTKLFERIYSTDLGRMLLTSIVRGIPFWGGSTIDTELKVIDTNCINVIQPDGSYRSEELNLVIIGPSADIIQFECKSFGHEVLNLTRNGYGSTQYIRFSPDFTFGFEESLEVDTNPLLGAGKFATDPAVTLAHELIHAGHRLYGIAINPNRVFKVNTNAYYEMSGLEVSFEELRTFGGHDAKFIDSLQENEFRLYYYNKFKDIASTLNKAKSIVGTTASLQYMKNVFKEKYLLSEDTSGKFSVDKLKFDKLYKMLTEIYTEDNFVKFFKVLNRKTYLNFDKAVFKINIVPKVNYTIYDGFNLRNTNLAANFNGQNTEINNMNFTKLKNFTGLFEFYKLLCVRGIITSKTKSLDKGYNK
Method in brief: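 Recombinant truncated light chain (residues 1–425) at 37 nM, incubated with SNAPtide, a 13mer SNAP-25 pseudosubstrate carrying a FITC fluorophore and a DABCYL quencher. Cleavage read as FRET fluorescence.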

[2] = molecular target: T1, Botulinum neurotoxin type A; experiment: Inhibition of Clostridium botulinum BoNT/A light chain (1 to 425 amino acids) by LC-MS analysis
[3] = Cytotoxicity against human induced pluripotent stem cell-derived neurons at 200 uM; details: induced pluripotent stem cell-derived neuron
[4] = molecular target: Botulinum neurotoxin type A (Clostridium botulinum) (UniProt P0DPI0); details: Hall A hyper
Chain of Botulinum neurotoxin type A (Clostridium botulinum) (P0DPI0 2-448 limits assumed): as above

[5] = molecular target: T1, Botulinum neurotoxin type A; parameters: species or system Hall A hyper
[6] = molecular target: Botulinum neurotoxin type A (Clostridium botulinum) (UniProt P0DPI0); details: Hall A hyper; remark: listed apart in the source
[7] = Cytotoxicity against human induced pluripotent stem cell-derived neurons at 1 mM; details: induced pluripotent stem cell-derived neuron, 1000 µM
[8] = molecular target: Botulinum neurotoxin type A (Clostridium botulinum) (UniProt P0DPI0); details: Hall A hyper; remark: listed apart in the source
[9] = Cytotoxicity against human induced pluripotent stem cell-derived neurons at 150 uM; details: induced pluripotent stem cell-derived neuron

Compound: O=C(CC(CC(=O)NCCC1CC1)c1ccc(Cl)cc1Cl)NO (stereo not drawn)
- IC50 [1]: 9.2 µM

Compound: COc1cc(F)ccc1NC(=O)CC(CC(=O)NO)c1ccc(Cl)cc1Cl (stereo not drawn)
- IC50 [1]: 1.1 µM
- Ki [2]: 1 µM

Compound: COc1ccc(CCNC(=O)CC(CC(=O)NO)c2ccc(Cl)cc2Cl)cc1 (stereo not drawn)
- IC50 [1]: 6.7 µM

Compound: O=C(CC(CCO)c1ccc(Cl)cc1Cl)NO (stereo not drawn)
- Activity [3]: Non-toxic

Compound: O=C(CC(CC(=O)Nc1ccc(Br)cc1)c1ccc(Cl)cc1Cl)NO (stereo not drawn)
- IC50 [1]: 6.4 µM

Compound: O=C(CC(CCO)c1ccc(Cl)cc1Cl)NOC(=O)NCc1ccccc1 (stereo not drawn)
- inhibition [4]: Active

Compound: O=C(CC(CCOCC12CC3CC(CC(Br)(C3)C1)C2)c1ccc(Cl)cc1Cl)NOC(=O)NCc1ccccc1 (stereo not drawn)
- EC50 [5]: > 1000 µM

Compound: O=C(CC(CCOCc1ccccc1)c1ccc(Cl)cc1Cl)NOC(=O)NCc1ccccc1 (stereo not drawn)
- inhibition [6]: inactive
- Activity [7]: Toxic

Compound: O=C(CC(CCOCc1ccccc1)c1ccc(Cl)cc1Cl)NO (stereo not drawn)
- IC50 [1]: 2.9 µM

Compound: C=CCOCCC(CC(=O)NO)c1ccc(Cl)cc1Cl (stereo not drawn)
- IC50 [1]: 5.4 µM

Compound: Cc1ccccc1NC(=O)CC(CC(=O)NOC(=O)NCc1ccccc1)c1ccc(Cl)cc1Cl (stereo not drawn)
- EC50 [5]: 209 µM

Compound: O=C(CC(CCOCCc1ccc(F)cc1)c1ccc(Cl)cc1Cl)NO (stereo not drawn)
- IC50 [1]: 0.97 µM
- Ki [2]: 2.1 µM

Compound: O=C(CC(CCOCCc1ccc(F)cc1)c1ccc(Cl)cc1Cl)NOC(=O)NCc1ccccc1 (stereo not drawn)
- inhibition [6]: inactive
- Activity [7]: Toxic

Compound: O=C(CC(CC(=O)Nc1ccc(Br)cc1)c1ccc(Cl)cc1Cl)NOC(=O)NCc1ccccc1 (stereo not drawn)
- EC50 [5]: 198 µM

Compound: O=C(CC(CCOCC12CC3CC(CC(Br)(C3)C1)C2)c1ccc(Cl)cc1Cl)NO (stereo not drawn)
- IC50 [1]: 13 µM

Compound: O=C(CC(CC(=O)NCCc1ccc(F)cc1)c1ccc(Cl)cc1Cl)NO (stereo not drawn)
- IC50 [1]: 2.6 µM

Compound: O=C(/C=C/c1ccc(Cl)cc1Cl)NOC(=O)NCc1ccccc1
- inhibition [8]: inactive
- Activity [9]: Toxic

Compound: Cc1ccccc1NC(=O)CC(CC(=O)NO)c1ccc(Cl)cc1Cl (stereo not drawn)
- IC50 [1]: 2 µM
